This is an account of results in ChEMBL document CHEMBL1157582, “Synthesis and uptake of fluorescence-labeled Combi-molecules by P-glycoprotein-proficient and -deficient uterine sarcoma cells MES-SA and MES-SA/DX5” (J Med Chem, 2010).

Calls of active or inactive are those of the source. The calls are words filed in the database; no cut-off is given here.

Series [1] is described as follows: Cellular uptake in human MES-SA cells at 25 uM after 2 hrs by fluorescence microscopy. Type of series: ADME, cell-based. The method, boiled down:
(§1)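 Cells plated at 70% confluence and left to adhere overnight. Treated with 0, 25 or 50 μM for 2 h, washed twice with PBS, then imaged live without fixation at 40× under fluorescence; blue aminoquinazoline and green dansylated species captured through separate filters.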

For series [2], the target named is Epidermal growth factor receptor (Homo sapiens, UniProt P00533). The series can be described thus: Inhibition of EGFR.
Chain of Epidermal growth factor receptor (P00533 whole entry): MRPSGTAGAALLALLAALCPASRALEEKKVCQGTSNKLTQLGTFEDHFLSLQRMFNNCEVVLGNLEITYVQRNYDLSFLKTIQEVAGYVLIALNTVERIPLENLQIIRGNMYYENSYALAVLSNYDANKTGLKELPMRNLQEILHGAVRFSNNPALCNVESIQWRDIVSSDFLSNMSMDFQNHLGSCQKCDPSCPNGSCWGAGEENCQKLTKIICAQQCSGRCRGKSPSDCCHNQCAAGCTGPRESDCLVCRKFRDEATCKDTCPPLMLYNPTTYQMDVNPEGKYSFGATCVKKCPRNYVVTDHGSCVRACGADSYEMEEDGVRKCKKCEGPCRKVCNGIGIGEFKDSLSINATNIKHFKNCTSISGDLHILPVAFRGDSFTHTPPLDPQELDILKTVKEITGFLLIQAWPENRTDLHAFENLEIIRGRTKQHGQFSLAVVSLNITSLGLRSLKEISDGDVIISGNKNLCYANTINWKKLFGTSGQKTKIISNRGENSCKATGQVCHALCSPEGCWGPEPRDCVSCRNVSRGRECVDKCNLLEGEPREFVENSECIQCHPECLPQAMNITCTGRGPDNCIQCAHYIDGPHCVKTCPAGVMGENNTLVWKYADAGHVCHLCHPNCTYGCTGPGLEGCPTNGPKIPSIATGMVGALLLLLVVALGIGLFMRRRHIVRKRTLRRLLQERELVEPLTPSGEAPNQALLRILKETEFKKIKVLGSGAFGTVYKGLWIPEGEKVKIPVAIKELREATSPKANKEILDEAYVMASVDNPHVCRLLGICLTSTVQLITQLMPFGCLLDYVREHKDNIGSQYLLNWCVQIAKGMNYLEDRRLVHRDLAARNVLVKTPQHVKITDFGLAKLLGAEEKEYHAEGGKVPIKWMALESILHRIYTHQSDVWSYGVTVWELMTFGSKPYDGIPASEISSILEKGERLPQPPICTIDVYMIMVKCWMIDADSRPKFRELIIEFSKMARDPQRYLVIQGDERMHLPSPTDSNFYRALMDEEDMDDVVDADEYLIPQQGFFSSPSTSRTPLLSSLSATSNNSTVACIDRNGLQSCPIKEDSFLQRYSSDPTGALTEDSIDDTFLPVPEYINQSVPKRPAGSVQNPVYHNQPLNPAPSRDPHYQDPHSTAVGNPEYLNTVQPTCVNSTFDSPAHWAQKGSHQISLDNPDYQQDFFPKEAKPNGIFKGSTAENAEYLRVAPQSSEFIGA
A short description of series [3]: Stability in serum assessed as half life by UV spectrophotometry. Type of series: ADME, cell-free.
Series [4] in a line: Antiproliferative activity against human MES-SA cells after 96 hrs by SRB assay. Type of series: functional, cell-based. For orientation: The SRB assay estimates cell density from bound dye.
The nature of series [5]: Antiproliferative activity against human MES-SA/Dx5 cells after 96 hrs by SRB assay. Conditions: MES-SA/Dx5, 96 h. Type of series: functional, cell-based. Put shortly:
(§2)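 Cells plated at 5000/well, attached overnight, then exposed to a range of drug concentrations for 96 h. Fixed with trichloroacetic acid (1 h, 4 °C), stained with 0.4% sulforhodamine B (2 h, room temperature), dye dissolved in 10 mM Tris base pH 10.0, OD read at 492 nm. IC50 taken from sigmoidal dose-response fit. At least three independent experiments in triplicate. DMSO ≤0.1% (v/v).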

Another series concerns MDA-MB-468. The series is described as follows: Antiproliferative activity against human MDA-MB-468 cells after 96 hrs by SRB assay. Type of series: functional, cell-based. Conditions: MDA-MB-468, 96 h. The method, boiled down: as §2
Series [6] deals with MES-SA. The series can be described thus: Selectivity ratio of IC50 for human MES-SA cells to IC50 for human MES-SA/Dx5 cells. Type of series: functional.
A short description of series [7]: Cellular uptake in human MES-SA cells after 2 hrs by flow cytometry. Type of series: ADME, cell-based. In general terms: A flow cytometer gives signals particle by particle.
Series [8] in a line: Cellular uptake in human MES-SA/Dx5 cells at 25 uM after 2 hrs by fluorescence microscopy. Type of series: ADME, cell-based. Conditions: mes-sa/dx5, 2 h. The method, boiled down:
as §1

The nature of series [9]: Cellular uptake in human MES-SA/Dx5 cells after 2 hrs by flow cytometry. Type of series: ADME, cell-based. Conditions: mes-sa/dx5, 2 h.
Series [10] has as its system MES-SA. The series can be described thus: Induction of DNA damage in human MES-SA cells assessed as increase in comet-tail length by alkaline comet assay. Type of series: functional, cell-based.
In another series the test system is MES-SA/Dx5. The series can be described thus: Induction of DNA damage in human MES-SA/Dx5 cells assessed as increase in comet-tail length by alkaline comet assay. Type of series: functional, cell-based.

By IC50 is commonly meant the concentration that gives 50% inhibition. Low readings indicate greater potency in that assay, high ones weaker potency in that assay. Broadly, the half-life is how long it takes for the measured level to halve. As for `CN(C)c1cccc2c(S(=O)(=O)NCCN=NNc3ccc4ncnc(Nc5cccc(Cl)c5)c4c3)cccc12`, the Drug uptake result in series [1], in series [7], in series [8] and in series [9] was “Active” throughout. In addition, the IC50 in series [2] amounted to 1.4 µM; in series [4], 26.6 µM; in series [5], 16.6 µM; in the series with MDA-MB-468, 9.1 µM. Further, the half-life in series [3] was found to be 4.96 min. In the series on MES-SA [6], the “Ratio IC50” value is 1.6.

`COc1cccc2c1C(=O)c1c(O)c3c(c(O)c1C2=O)C[C@@](O)(C(=O)CO)C[C@@H]3O[C@H]1C[C@H](N)[C@H](O)[C@H](C)O1` [DOXORUBICIN]: the Drug uptake entry in [1] and in series [7] was “Active” each time. Moreover, 3.1 µM corresponded to half-maximal inhibition in series [5] (IC50). Moreover, the outcome with MES-SA [10] and with MES-SA/Dx5 was Active.

On to `CN(CCN=NNc1ccc2ncnc(Nc3cccc(Cl)c3)c2c1)CCNS(=O)(=O)c1cccc2c(N(C)C)cccc12`, for which the Drug uptake entry in series [1], in [7], in series [8] and in series [9] was “Active” in each case. In series [2], this molecule showed an IC50 of 0.6 µM. For the same molecule, the half-life in [3] was determined as 21.7 min.

On to `CN(CCN/N=N/c1ccc2ncnc(Nc3cccc(Cl)c3)c2c1)CCNS(=O)(=O)c1cccc2c(N(C)C)cccc12`, for which the IC50 in series [4] was 8.57 µM; in series [5], 9.34 µM; in the series with MDA-MB-468, 5.2 µM. In addition, the result in the series with MES-SA [10] and in the series on MES-SA/Dx5 was Active.

Consider `CN(C)CCN/N=N/c1ccc2ncnc(Nc3cccc(Cl)c3)c2c1`, for which the half-life in series [3] is 108 min.
